Experimental data published in ChEMBL document CHEMBL1138681, “Identification of structurally diverse growth hormone secretagogue agonists by virtual screening and structure-activity relationship analysis of 2-formylaminoacetamide derivatives” (J Med Chem, 2004).
Calls of active or inactive are those of the source. The calls are words filed in the database; no cut-off is given here.

Tests used:
[1] = target: T1, Growth hormone secretagogue receptor type 1 (Homo sapiens, UniProt Q92847); experiment: Tested for growth hormone secretagogue activity in A93 cell line using a calcium flux assay at 10 uM (Relative to compound T1); NA means not active; type: functional, cell-based
[2] = target: T1, Growth hormone secretagogue receptor type 1; experiment: Tested for growth hormone secretagogue activity in A93 cell line using a calcium flux assay at 10 uM (Relative to compound T1); type: functional, cell-based
[3] = target: T1, Growth hormone secretagogue receptor type 1; experiment: Binding affinity for human growth hormone secretagogue receptor was determined using [125I]ghrelin
Summary of the method: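 Competition binding with (125I)ghrelin (human) at the GHS receptor, run by a contract laboratory following published methods. Ki values were derived from binding curves.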

[4] = target: T1, Growth hormone secretagogue receptor type 1; experiment: Binding affinity for human growth hormone secretagogue receptor using [125I]ghrelin; NA means not active
Summary of the method: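 Radioligand displacement with (125I)ghrelin (human) at GHS receptor, run by a contract lab following published methods; Ki values reported; binding curves in supplement.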

T1 sequence (Q92847 whole entry): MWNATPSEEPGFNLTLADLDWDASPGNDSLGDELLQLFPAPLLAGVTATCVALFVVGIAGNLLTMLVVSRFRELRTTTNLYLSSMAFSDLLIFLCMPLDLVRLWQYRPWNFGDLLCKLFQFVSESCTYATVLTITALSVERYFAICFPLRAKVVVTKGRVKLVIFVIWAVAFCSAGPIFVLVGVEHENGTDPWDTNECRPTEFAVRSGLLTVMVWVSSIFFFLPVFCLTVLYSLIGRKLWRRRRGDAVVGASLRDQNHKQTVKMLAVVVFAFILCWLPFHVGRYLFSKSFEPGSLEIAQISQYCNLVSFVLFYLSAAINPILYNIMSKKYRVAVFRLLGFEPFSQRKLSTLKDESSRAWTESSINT

CCN(CC)CCN(C(=O)c1ccc(CN2CCCCC2)o1)C(C(=O)NC1CCCCC1)c1ccc(N(C)C)cc1 (stereo unspecified)
Activity [1]: inactive

CCN(CC)CCN(C(=O)c1ccc(-c2ccccc2)[nH]1)C(C(=O)NC1CCCCC1)c1ccc(F)cc1 (stereo unspecified)
Activity [2]: 0.24
Ki [3]: 1370 nM

CCN(CC)CCCN(C(=O)c1ccc(-c2ccccc2)[nH]1)C(Cc1ccc(C)o1)C(=O)NC1CCCCC1 (stereo unspecified)
Activity [2]: 0.28
Ki [3]: 1170 nM

CCCCC(C(=O)NC1CCCCC1)N(CCCN(CC)CC)C(=O)c1ccc(-c2ccccc2)[nH]1 (stereo unspecified)
Activity [2]: 1.6
Ki [3]: 280 nM

CCN(CC)CCN(C(=O)c1ccc(-c2ccccc2)[nH]1)C(C(=O)NC1CCCCC1)c1c[nH]c2ccccc12 (stereo unspecified)
Activity [1]: inactive

CCOc1ccc(C(C(=O)NC2CCCCC2)N(CCCN(CC)CC)C(=O)c2ccc(-c3ccccc3)[nH]2)cc1 (stereo unspecified)
Activity [1]: inactive

CCN(CC)CCN1C(=O)[C@@](O)(c2ccccc2Cl)c2c1cc(C(N)=O)cc2C(F)(F)F
IC50 [3]: 1.2 nM

CCN(CC)CCCN(C(=O)c1ccc(-c2ccccc2)[nH]1)C(C(=O)NCc1ccc(F)cc1)c1ccc(F)cc1 (stereo unspecified)
Activity [2]: 0.45
Ki [3]: 1150 nM

CCN(CC)CCCN(C(=O)c1ccc(-c2ccccc2)[nH]1)C(C(=O)NC1CCCCC1)c1ccncc1 (stereo unspecified)
Activity [2]: 1.16
Ki [3]: 910 nM

CCN(CC)CCCN(C(=O)c1ccc(-c2ccccc2)[nH]1)C(C)C(=O)NC1CCCCC1 (stereo unspecified)
Activity [2]: 0.96
Ki [3]: 1920 nM

COc1ccc(CN(C(=O)c2ccc(-c3ccccc3)[nH]2)C(C)C(=O)NC2CCCCC2)cc1 (stereo unspecified)
Activity [1]: inactive

CCN(CC)CCCN(C(=O)c1ccc(-c2ccccc2)[nH]1)C(C(=O)NC1CCCCC1)c1cccs1 (stereo unspecified)
Activity [1]: inactive

Cc1ccc(CC(C(=O)NC2CCCCC2)N(C(=O)c2ccc(-c3ccccc3)[nH]2)C2CCCC2)o1 (stereo unspecified)
Activity [1]: inactive

O=C(NC1CCCCC1)C(c1ccc(F)cc1)N(CCCN1CCOCC1)C(=O)c1ccc(-c2ccccc2)[nH]1 (stereo unspecified)
Ki [4]: Not Active

CCN(CC)CCCN(C(=O)c1snc(C(N)=O)c1N)C(C(=O)NC1CCCCC1)c1ccc(F)cc1 (stereo unspecified)
Activity [1]: inactive

CCN(CC)CCCN(C(=O)c1ccc(-c2ccccc2)[nH]1)C(C(=O)NC1CCCCC1)c1ccco1 (stereo unspecified)
Activity [1]: inactive

O=C(NC1CCCCC1)C(c1ccc(F)cc1)N(C(=O)c1ccc(-c2ccccc2)[nH]1)C1CCCCC1 (stereo unspecified)
Activity [1]: inactive

O=C(NC1CCCCC1)C(c1ccc(F)cc1)N(CCN1CCOCC1)C(=O)c1ccc(-c2ccccc2)[nH]1 (stereo unspecified)
Activity [1]: inactive

CCN(CC)CCCN(C(=O)c1ccc(-c2ccccc2)[nH]1)C(C)C(=O)NC(C)(C)C (stereo unspecified)
Activity [2]: 0.38
Ki [3]: 1180 nM

CCOC(=O)CN(C(=O)c1ccc(-c2ccccc2)[nH]1)C(C)C(=O)NC1CCCCC1 (stereo unspecified)
Activity [1]: inactive

CCN(CC)CCCN(C(=O)c1ccc(-c2ccccc2)[nH]1)C(C(=O)NC1CCCCC1)c1ccc(F)cc1 (stereo unspecified)
Activity [2]: 0.57
Ki [3]: 1290 nM

CCN(CC)CCCN(C(=O)c1ccc(-c2ccccc2)[nH]1)C(C(=O)NC1CCCCC1)c1ccc(O)cc1 (stereo unspecified)
Activity [2]: 0.52
Ki [3]: 1320 nM

CCN(CC)CCCN(C(=O)c1ccc(-c2ccccc2)[nH]1)C(C(=O)NC1CCCCC1)c1ccc(OC)c(OC)c1 (stereo unspecified)
Activity [2]: 0.32
Ki [3]: 2630 nM

O=C(NC1CCCCC1)C(c1ccc(F)cc1)N(CCCN1CCOCC1)C(=O)c1ccc(CN2CCOCC2)o1 (stereo unspecified)
Activity [1]: inactive

CCC(C(=O)NC1CCCCC1)N(CCCN(CC)CC)C(=O)c1ccc(-c2ccccc2)[nH]1 (stereo unspecified)
Activity [2]: 1.23
Ki [3]: 220 nM

O=C(NC1CCCC1)C(c1ccncc1)N(C(=O)c1ccc(-c2ccccc2)[nH]1)c1ccccc1 (stereo unspecified)
Activity [1]: inactive

CCCC(C(=O)NC1CCCCC1)N(CCCN(CC)CC)C(=O)c1ccc(-c2ccccc2)[nH]1 (stereo unspecified)
Activity [2]: 1.37
Ki [3]: 870 nM

CCN(CC)CCCN(C(=O)c1ccc(-c2ccccc2)[nH]1)C(C(=O)NC1CCCCC1)c1cc(OC)c(OC)c(OC)c1 (stereo unspecified)
Activity [1]: inactive

CCN(CC)CCCN(C(=O)c1ccc(-c2ccccc2)[nH]1)C(C(=O)NC1CCCCC1)c1ccc(C)cc1 (stereo unspecified)
Activity [1]: inactive

O=C(NC1CCCC1)C(c1ccncc1)N(CCCN1CCOCC1)C(=O)c1ccc(-c2ccccc2)[nH]1 (stereo unspecified)
Activity [1]: inactive

O=C(NC1CCCCC1)C(c1ccc(F)cc1)N(C(=O)c1ccc(-c2ccccc2)[nH]1)c1ccccc1 (stereo unspecified)
Activity [1]: inactive

CCN(CC)CCCN(C(=O)Cn1nnc(-c2ccc(OC)c(OC)c2)n1)C(C(=O)NC1CCCCC1)c1ccc(F)cc1 (stereo unspecified)
Activity [1]: inactive

CCN(CC)CCN(C(=O)c1ccc(CN2CCCCC2)o1)C(C(=O)NC1CCCCC1)c1ccc(F)cc1 (stereo unspecified)
Ki [4]: Not Active

CCN(CC)CCCN(C(=O)c1ccc(-c2ccccc2)[nH]1)C(C(=O)NC1CCCCC1)c1cc(OC)ccc1OC (stereo unspecified)
Activity [1]: inactive

COc1ccc(CN(C(=O)c2ccc(-c3ccccc3)[nH]2)C(C(=O)NC2CCCCC2)c2ccc(F)cc2)cc1 (stereo unspecified)
Activity [1]: inactive

Cc1ccc(CC(C(=O)NC2CCCCC2)N(Cc2ccccc2)C(=O)c2ccc(-c3ccccc3)[nH]2)o1 (stereo unspecified)
Activity [1]: inactive

CC(C)(C)NC(=O)C(c1ccc(F)cc1)N(CCCN1CCOCC1)C(=O)c1ccc(-c2ccccc2)[nH]1 (stereo unspecified)
Ki [4]: Not Active

CCN(CC)CCCN(C(=O)CCN1CCCc2ccccc21)C(C(=O)NC1CCCCC1)c1ccc(F)cc1 (stereo unspecified)
Activity [2]: 0.31
Ki [3]: 2030 nM
